Experimental data from different studies.
Protocols differ between the studies behind these lines.
Sample: plasma

COc1ccc(N(Cc2csc(-c3ccccc3)n2)C(=O)CCCCCC(=O)NO)cc1  MRT (female Sprague-Dawley rat; oral; 30 mg/kg): 3.18 h
Cn1c(=O)c2[nH]cnc2n(C)c1=O  MRT(0-t) (male Sprague-Dawley rat; intravenous; 11.25 mg/kg): 3.3 h
COc1nc(-c2cccc(-c3ccccc3)c2C)ccc1CNCCNC(=O)CCCCCCCCCCC(=O)N1CCN(CCNC(=O)c2cc3c(=O)n4cccc(C)c4nc3n(CCc3cccs3)c2=N)CC1  MRT(0-t) (male Sprague-Dawley rat; intravenous; 2 mg/kg): 4.8 h
C[C@@]12C[C@@]3(O)O[C@@H](O1)[C@]1(COC(=O)c4ccccc4)[C@H]3C[C@@]12O[C@@H]1O[C@H](CO)[C@@H](O)[C@H](O)[C@H]1O  MRT(0-inf) (male Sprague-Dawley rat; oral; 80 mg/kg): 10.9 h
C[C@H]1Oc2cc(cnc2N)-c2c(nn(C)c2C#N)CN(C)C(=O)c2ccc(F)cc21  MRT(0-t) (male Sprague-Dawley rat; oral; 5 mg/kg; single dose): 6.6 h
O=C1CCC(N2Cc3cc(C4CCN(Cc5ccccc5)CC4)ccc3C2=O)C(=O)N1 (centres unmarked)  MRT(0-t) (male Sprague-Dawley rat; oral; 3 mg/kg): 3 h
Nc1ccn([C@@H]2O[C@H](CO)[C@@H](O)C2(F)F)c(=O)n1  MRT(0-inf) (male Sprague-Dawley rat; intravenous; 5 mg/kg): 0.13 h
C[C@H]1[C@@H](O)O[C@@H]2O[C@@]3(C)CC[C@H]4[C@H](C)CC[C@@H]1[C@@]24OO3  MRT(0-t) (male Sprague-Dawley rat; oral; 10 mg/kg): 1.56 h
CC[C@@H]([C@H](C)O)n1ncn(-c2ccc(N3CCN(c4ccc(OC[C@@H]5CO[C@@](Cn6cncn6)(c6ccc(F)cc6F)C5)cc4)CC3)cc2)c1=O  MRT(0-inf) (Sprague-Dawley rat; oral; 40 mg/kg): 22.1 h
CCOc1c([C@H](C)n2nc(C)c3c(N)ncnc32)cc(Cl)c(F)c1[C@@H]1CNC(=O)C1  MRT(0-t) (male Sprague-Dawley rat; oral; 2 mg/kg; single dose): 7.67 h
CC(=O)c1c(C)c2cnc(Nc3ccc(N4CCNCC4)cn3)nc2n(C2CCCC2)c1=O  MRT (male Sprague-Dawley rat; intravenous; 5 mg/kg): 2.5 h
